Laboratory results from ChEMBL document CHEMBL1147105, “In vitro and in vivo activities of PD 0305970 and PD 0326448, new bacterial gyrase/topoisomerase inhibitors with potent antibacterial activities versus multidrug-resistant gram-positive and fastidious organism groups” (2007).
In brackets after ≈: the same amount, converted by molar mass.

Tests used:
Format in all cases: functional
Proteus vulgaris = test: Antibacterial activity against Proteus vulgaris
Summary of the method: (§1)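 Broth microdilution MIC following CLSI guidelines, in cation-adjusted Mueller-Hinton broth, incubated at 35°C. Recent clinical isolates and reference strains, with identity confirmed by automated and standard microbiological methods. Results reported as MIC range, MIC50 and MIC90.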

Klebsiella aerogenes = test: Antibacterial activity against Enterobacter aerogenes; summary of the method: as §1
Shigella sonnei = test: Antibacterial activity against Shigella sonnei; summary of the method: as §1
Cutibacterium acnes = test: Antibacterial activity against Propionibacterium acnes
Haemophilus influenzae = test: Antibacterial activity against beta-lactamase negative Haemophilus influenzae
Summary of the method: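 Broth microdilution MIC following CLSI guidelines, in Haemophilus test medium at 35°C.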

[1] = test system: Staphylococcus saprophyticus; test: Antibacterial activity against Staphylococcus saprophyticus; summary of the method: as §1
Citrobacter freundii = test: Antibacterial activity against Citrobacter freundii; summary of the method: as §1
Enterococcus faecalis [2] = test: Antibacterial activity against VanB-resistant Enterococcus faecalis
Summary of the method: (§2)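 Broth microdilution MIC per CLSI guidelines, incubated at 35°C. Cation-adjusted Mueller-Hinton broth for nonfastidious organisms and staphylococci. Streptococci tested in the same broth with 3% lysed horse blood. Anaerobes tested in supplemented Brucella broth inside an anaerobe chamber (5% CO2, 5% H2, 90% N2), read after 48 h. Strains were mainly recent clinical isolates with confirmed identity.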

Burkholderia cepacia = test: Antibacterial activity against Burkholderia cepacia; summary of the method: as §1
[3] = test system: Peptoniphilus asaccharolyticus; test: Antibacterial activity against Peptostreptococcus asaccharolyticus
Summary of the method: (§3)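 Anaerobic broth microdilution MIC following CLSI guidelines, in supplemented Brucella broth. Run in an anaerobe chamber under 5% CO2, 5% H2 and 90% N2 at 35°C, and read after 48 h. Reported as MIC range, MIC50 and MIC90.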

Anaerococcus prevotii = test: Antibacterial activity against Peptostreptococcus prevotii; summary of the method: as §3
Prevotella sp. = test: Antibacterial activity against Prevotella sp.; summary of the method: as §3
Staphylococcus warneri = test: Antibacterial activity against Staphylococcus warneri; summary of the method: as §1
Prevotella bivia = test: Antibacterial activity against Prevotella bivia; summary of the method: as §3
Moraxella catarrhalis = test: Antibacterial activity against beta-lactamase positive Moraxella catarrhalis
Corynebacterium jeikeium = test: Antibacterial activity against Corynebacterium jeikeium
Summary of the method: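 Broth microdilution MIC following CLSI guidelines, in cation-adjusted Mueller-Hinton broth containing 3% lysed horse blood, incubated at 35°C. Clinical isolates with identity confirmed. Reported as MIC range, MIC50 and MIC90.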

[4] = test system: Stenotrophomonas maltophilia; test: Antibacterial activity against Stenotrophomonas maltophilia; summary of the method: as §1
Streptococcus sanguinis = test: Antibacterial activity against Streptococcus sanguis
Summary of the method: (§4)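 Broth microdilution MIC following CLSI guidelines, in cation-adjusted Mueller-Hinton broth with 3% lysed horse blood. Plates incubated at 35°C. Clinical isolates and reference strains, with identity confirmed by standard microbiological methods.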

Fusobacterium nucleatum = test: Antibacterial activity against Fusobacterium nucleatum; summary of the method: as §3
Enterococcus faecalis [5] = test: Antibacterial activity against beta-lactamase positive Enterococcus faecalis
Summary of the method: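 MIC by CLSI broth microdilution for nonfastidious organisms, in cation-adjusted Mueller-Hinton broth incubated at 35°C.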

Streptococcus viridans = test: Antibacterial activity against Streptococcus viridans; summary of the method: as §4
Enterococcus faecium [6] = test: Antibacterial activity against Enterococcus faecium; summary of the method: as §2
Escherichia coli = test: Antibacterial activity against Escherichia coli; summary of the method: as §1
Staphylococcus aureus = test: Antibacterial activity against oxacillin and levofloxacin-resistant Staphylococcus aureus; summary of the method: as §2
Enterobacter cloacae = test: Antibacterial activity against Enterobacter cloacae; summary of the method: as §1
Neisseria gonorrhoeae = test: Antibacterial activity against Neisseria gonorrhoeae
Summary of the method: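 MIC by broth microdilution in gonococcal broth, incubated at 35°C in 5% CO2. Reported as MIC range, MIC50 and MIC90.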

Enterococcus faecalis [7] = test: Antibacterial activity against Enterococcus faecalis; summary of the method: as §2
Clostridium perfringens = test: Antibacterial activity against Clostridium perfringens; summary of the method: as §2
Streptococcus equinus = test: Antibacterial activity against Streptococcus bovis; summary of the method: as §4
Finegoldia magna = test: Antibacterial activity against Peptostreptococcus magnus; summary of the method: as §3
Streptococcus pneumoniae = test: Antibacterial activity against penicillin-resistant Streptococcus pneumoniae; summary of the method: as §2
Enterococcus gallinarum = test: Antibacterial activity against Enterococcus gallinarum
Shigella flexneri = test: Antibacterial activity against Shigella flexneri; summary of the method: as §1
[8] = test system: Parabacteroides distasonis; test: Antimicrobial activity against Bacteroides distasonis
Summary of the method: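 Anaerobic broth microdilution MIC following CLSI guidelines, in supplemented Brucella broth. Incubated at 35°C in a chamber under 5% CO2, 5% H2 and 90% N2. Read after 48 h.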

Enterococcus faecalis [9] = test: Antibacterial activity against VanA-resistant Enterococcus faecalis; summary of the method: as §2
Enterococcus faecium [10] = test: Antibacterial activity against VanB-resistant Enterococcus faecium; summary of the method: as §2

Cc1c(N2CC[C@@H]([C@H](C)N)C2)c(F)cc2c(=O)[nH]c(=O)n(C3CC3)c12
MIC (Proteus vulgaris): 2 µg/mL (≈ 5.77 µM)
MIC50 (Klebsiella aerogenes): 8 µg/mL (≈ 23.1 µM)
MIC90 (Klebsiella aerogenes): 64 µg/mL (≈ 185 µM)
MIC50 (Shigella sonnei): 2 µg/mL (≈ 5.77 µM)
MIC90 (Shigella sonnei): 4 µg/mL (≈ 11.5 µM)
MIC50 (Cutibacterium acnes): 4 µg/mL (≈ 11.5 µM)
MIC90 (Cutibacterium acnes): 8 µg/mL (≈ 23.1 µM)
MIC50 (Haemophilus influenzae): 0.25 µg/mL (≈ 0.722 µM)
MIC90 (Haemophilus influenzae): 0.5 µg/mL (≈ 1.44 µM)
MIC50 [1]: 0.125 µg/mL (≈ 0.361 µM)
MIC90 [1]: 0.5 µg/mL (≈ 1.44 µM)
MIC50 (Citrobacter freundii): 8 µg/mL (≈ 23.1 µM)
MIC90 (Citrobacter freundii): > 64 µg/mL
MIC50 (Enterococcus faecalis [2]): 0.25 µg/mL (≈ 0.722 µM)
MIC90 (Enterococcus faecalis [2]): 0.5 µg/mL (≈ 1.44 µM)
MIC50 (Burkholderia cepacia): 32 µg/mL (≈ 92.4 µM)
MIC90 (Burkholderia cepacia): > 64 µg/mL
MIC [3]: 0.06 µg/mL (≈ 0.173 µM)
MIC (Anaerococcus prevotii): 0.06 µg/mL (≈ 0.173 µM)
MIC50 (Prevotella sp.): 0.5 µg/mL (≈ 1.44 µM)
MIC90 (Prevotella sp.): 2 µg/mL (≈ 5.77 µM)
MIC (Staphylococcus warneri): 0.125 µg/mL (≈ 0.361 µM)
MIC50 (Prevotella bivia): 0.5 µg/mL (≈ 1.44 µM)
MIC90 (Prevotella bivia): 2 µg/mL (≈ 5.77 µM)
MIC50 (Moraxella catarrhalis): 0.5 µg/mL (≈ 1.44 µM)
MIC90 (Moraxella catarrhalis): 0.5 µg/mL (≈ 1.44 µM)
MIC50 (Corynebacterium jeikeium): 0.5 µg/mL (≈ 1.44 µM)
MIC90 (Corynebacterium jeikeium): 1 µg/mL (≈ 2.89 µM)
MIC50 [4]: 32 µg/mL (≈ 92.4 µM)
MIC90 [4]: 64 µg/mL (≈ 185 µM)
MIC50 (Streptococcus sanguinis): 0.03 µg/mL (≈ 0.0866 µM)
MIC90 (Streptococcus sanguinis): 0.06 µg/mL (≈ 0.173 µM)
MIC (Fusobacterium nucleatum): 0.125 µg/mL (≈ 0.361 µM)
MIC (Enterococcus faecalis [5]): 0.06 µg/mL (≈ 0.173 µM)
MIC50 (Streptococcus viridans): 0.03 µg/mL (≈ 0.0866 µM)
MIC90 (Streptococcus viridans): 0.06 µg/mL (≈ 0.173 µM)
MIC50 (Enterococcus faecium [6]): 1 µg/mL (≈ 2.89 µM)
MIC90 (Enterococcus faecium [6]): 4 µg/mL (≈ 11.5 µM)
MIC50 (Escherichia coli): 2 µg/mL (≈ 5.77 µM)
MIC90 (Escherichia coli): 8 µg/mL (≈ 23.1 µM)
MIC50 (Staphylococcus aureus): 1 µg/mL (≈ 2.89 µM)
MIC90 (Staphylococcus aureus): 4 µg/mL (≈ 11.5 µM)
MIC50 (Enterobacter cloacae): 2 µg/mL (≈ 5.77 µM)
MIC90 (Enterobacter cloacae): 16 µg/mL (≈ 46.2 µM)
MIC50 (Neisseria gonorrhoeae): 0.5 µg/mL (≈ 1.44 µM)
MIC90 (Neisseria gonorrhoeae): 1 µg/mL (≈ 2.89 µM)
MIC50 (Enterococcus faecalis [7]): 0.25 µg/mL (≈ 0.722 µM)
MIC90 (Enterococcus faecalis [7]): 0.5 µg/mL (≈ 1.44 µM)
MIC50 (Clostridium perfringens): 2 µg/mL (≈ 5.77 µM)
MIC90 (Clostridium perfringens): 8 µg/mL (≈ 23.1 µM)
MIC50 (Streptococcus equinus): 0.06 µg/mL (≈ 0.173 µM)
MIC90 (Streptococcus equinus): 0.06 µg/mL (≈ 0.173 µM)
MIC (Finegoldia magna): 0.06 µg/mL (≈ 0.173 µM)
MIC50 (Streptococcus pneumoniae): 0.03 µg/mL (≈ 0.0866 µM)
MIC90 (Streptococcus pneumoniae): 0.06 µg/mL (≈ 0.173 µM)
MIC50 (Enterococcus gallinarum): 0.25 µg/mL (≈ 0.722 µM)
MIC90 (Enterococcus gallinarum): 0.5 µg/mL (≈ 1.44 µM)
MIC50 (Shigella flexneri): 2 µg/mL (≈ 5.77 µM)
MIC90 (Shigella flexneri): 4 µg/mL (≈ 11.5 µM)
MIC50 [8]: 16 µg/mL (≈ 46.2 µM)
MIC90 [8]: 32 µg/mL (≈ 92.4 µM)
MIC (Enterococcus faecalis [9]): 0.25 µg/mL (≈ 0.722 µM)
MIC (Enterococcus faecium [10]): 1 µg/mL (≈ 2.89 µM)
